RGS4 inh – RGS4 inhibitors, primary screen, cell-based, HEK293 M3R inducible RGS4, calcium flux; Regulator of G-protein signaling 4 (Homo sapiens), P49798; Fluo-4 calcium flux; hits give high values; triggered by carbachol at its EC20; B-score at 10 µM; 310,000 tested, 0.45% active;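 active = B-score, a plate-corrected calcium signal, over three deviations above library mean, with baseline fluorescence within five deviations of library mean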;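 note: RGS4 expression induced by doxycycline in cells with stable M3 receptor; B-score is computed from the integrated fluorescence ratio over baseline after carbachol; higher B-score means a larger calcium signal and so more RGS4 inhibition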
Target sequence (P49798 whole entry, looked up): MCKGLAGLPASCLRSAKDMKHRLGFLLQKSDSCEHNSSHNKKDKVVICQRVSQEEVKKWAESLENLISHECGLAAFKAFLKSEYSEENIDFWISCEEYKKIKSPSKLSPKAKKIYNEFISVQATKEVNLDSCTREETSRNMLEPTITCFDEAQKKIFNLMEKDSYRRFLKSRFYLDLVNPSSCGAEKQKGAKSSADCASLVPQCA
RGS4 pot – RGS4 potentiators or activators, primary screen, cell-based, HEK293 M3R inducible RGS4, calcium flux | 310,000 tested, 0.92% active | B-score at 10 µM | carbachol calcium flux Fluo4; hits give low values;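 active = B-score of the integrated calcium signal more than 4 SD below the library mean, with starting fluorescence not abnormally high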;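 note: negative B-score means reduced calcium response which marks RGS4 activation or potentiation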
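System – HEK293 FlpIn-TREx cells, stable M3R, doxycycline-inducible RGS4 · Reagent – ECmax carbachol challenge · Times – compound preincubation 20 min at room temperature before agonist · Technique – Fluo4 fluorescence kinetic imaging of calcium · Measure – B score of integrated Fluo4 ratio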
MrgX1 ag – agonists of human MrgX1 receptor, primary screen, HEK293 cells, Fluo-4 calcium flux; Mas-related G-protein coupled receptor member X1 (Homo sapiens), Q96LB2; Fluo-4 calcium fluorescence, agonist mode; hits give high values; B-score at 10 µM; 310,000 tested, 0.44% active;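 active = calcium response B-score plate-corrected fluorescence ratio at least 3 library SD, with starting fluorescence B-score inside 5 SD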
Target sequence (Q96LB2 whole entry, looked up): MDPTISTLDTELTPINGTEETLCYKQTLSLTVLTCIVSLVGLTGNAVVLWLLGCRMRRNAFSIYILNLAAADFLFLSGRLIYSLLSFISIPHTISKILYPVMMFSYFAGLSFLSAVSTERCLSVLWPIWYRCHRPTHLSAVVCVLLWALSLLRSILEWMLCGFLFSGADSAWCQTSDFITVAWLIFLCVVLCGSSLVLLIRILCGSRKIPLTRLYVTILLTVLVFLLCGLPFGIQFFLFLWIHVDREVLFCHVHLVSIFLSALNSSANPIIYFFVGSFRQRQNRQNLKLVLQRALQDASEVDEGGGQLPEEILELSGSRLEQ
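Material: MrgX1-expressing HEK293 cells / Dosing: compound as first of three additions / Incubation: overnight seeding, then 1 h dark dye loading / Signal: Fluo-4 NW calcium fluorescence / Evaluation: B-scored fluorescence response ratio / Benchmarks: positive and negative control wells on each plate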
MrgX1 antag – antagonists of human MrgX1 receptor, primary screen, HEK293 cells, Fluo-4 calcium flux. 310,000 tested, 1.3% active. B-score at 10 µM. BAM8-22 antagonism; hits give low values;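 active = calcium-response B-score plate-corrected more than 3 library SD below zero, starting fluorescence within 5 deviations, no agonist response on first addition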;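 note: peak minus trough fluorescence over baseline after final BAM8-22 challenge near maximal dose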
MrgX1 PAM – positive allosteric modulators of MrgX1, primary screen, HEK293 cells, Fluo-4 calcium flux; FDSS; hits give high values; Mas-related G-protein coupled receptor member X1 (Homo sapiens), Q96LB2; 310,000 tested, 0.63% active; B-score at 10 µM;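 active = plate-corrected calcium response at least 3 library SD above typical, normal starting fluorescence, not activating the receptor alone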;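 note: compound read alongside a low EC10 to EC30 dose of BAM8-22 agonist; peak minus trough fluorescence over baseline measured at the second addition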
MrgX1 PAM conf – MrgX1 positive allosteric modulators, duplicate retest, confirmation, HEK293 cells, Fluo-4 calcium flux; shares compounds with MrgX1 PAM; Fluo-4 calcium fluorescence, FDSS; activation (ratio percentage), % at 10 µM; 1,200 tested, 13% active;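 active = ratio at least 3 SD above the weak peptide control, stable starting fluorescence, no direct agonism earlier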;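 note: compound followed by low BAM8-22 agonist challenge near EC20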
HEK293 Ca flux – nonspecific calcium signal in parental HEK293, confirmation, counter-screen for MrgX1 antagonist project, parental HEK293 cells, Fluo-4 calcium flux; shares compounds with MrgX1 antag; 4,000 tested, 2% active; Fluo-4 calcium fluorescence, FDSS; fluorescence ratio F(max-min)/F0 at 10 µM;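 active = duplicate-averaged calcium fluorescence ratio at least three times the standard deviation of buffer wells, a nonspecific response in parental cells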
HEK293 Ca counter – calcium response in parental HEK293 cells, primary screen, counter-screen for MrgX1 allosteric activator project, cell-based, Fluo-4 calcium flux, duplicate; AID 624114, 2012; Fluo-4 fluorescence ratio; hits give high values; 4,000 tested, 0.4% active; fluorescence ratio F(max-min)/F0 at 10 µM; shares compounds with MrgX1 antag;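 active = calcium fluorescence ratio, averaged over duplicates, at least 3 SD of the buffer-well ratio, meaning a nonspecific response in receptor-free cells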;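 note: untransfected parental HEK293 lacking MrgX1 used as counterscreen for MrgX1 allosteric activators; fluorescence change taken during the second addition on a kinetic imager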
HEK293 Ca cntr2 – calcium response in parental HEK293 cells, primary screen, counter-screen for MrgX1 agonist project, cell-based, Fluo-4 calcium flux, duplicate, agonist mode. shares compounds with MrgX1 antag. Fluo-4 calcium fluorescence (FDSS); hits give high values. fluorescence ratio F(max-min)/F0 at 10 µM. 4,000 tested, 8.7% active;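 active = calcium fluorescence ratio at least three times the spread of buffer wells, meaning a non-specific response in parental cells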
Hits are given with their value; 0 = inactive; - = no result given. Most compounds without a hit are left out; they make up all but 3.5% or so of the library.

SMILES	RGS4 inh	RGS4 pot	MrgX1 ag	MrgX1 antag	MrgX1 PAM	MrgX1 PAM conf	HEK293 Ca flux	HEK293 Ca counter	HEK293 Ca cntr2
CCCN1CCN(C(=O)CCn2c(=O)c3cccn3c3cccnc32)CC1	0	0	0	0	0	-	-	-	-
COc1ccc(Br)cc1S(=O)(=O)Nc1cccc(C)n1	0	0	0	0	12	0	0	0	0
CC(C)Cc1ccc(C(C)C(=O)Nc2ccccc2O)cc1 (centres undefined)	0	0	0	0	7	0	0	0	0
CCN1C=C(Cc2ccc(F)cc2)C2=C(C1)C(c1ccc(F)cc1)C(C#N)=C(N)O2 (centres undefined)	0	0	0	0	0	-	-	-	-
Cc1cc2c(c(SCC(N)=O)n1)C(=O)OC2	0	0	0	0	6.7	0	0	0	0
CCCn1c(SCC(=O)Nc2ccccc2Cl)n[nH]c1=O	0	0	0	0	6.6	0	0	0	0
CCC1(c2ccc(F)cc2)NC(=O)N(CC(=O)NC2CC2)C1=O (centres undefined)	0	0	0	0	0	-	-	-	-
CCOCCCNCc1ccc(OCc2ccccc2Cl)cc1	0	0	0	0	0	-	-	-	-
O=C(NC(=S)NC1CCCCC1)c1ccc(F)cc1	0	0	0	0	7	0	0	0	0
Cc1ccc(-c2cc(C)nc3ncnn23)cc1	0	0	0	0	8.9	0	0	0	0
COC(=O)c1c(-c2ccc(F)cc2)csc1NC(=O)c1ccco1	0	0	0	0	22	22%	0	0	0
O=C(CCc1ccccc1)Nc1nc2n(n1)C(c1ccccc1)CC(=O)N2 (centres undefined)	0	0	0	0	21	0	0	0	0
COc1ccccc1NC(=S)N(Cc1ccccc1)Cc1ccccn1	0	0	0	0	6.6	0	0	0	0
Clc1ccsc1-c1ccc2ccccc2n1	0	0	0	0	0	-	-	-	-
Cc1ccc(-n2nc(-c3ccco3)cc2C(=O)O)cc1	0	0	0	0	25	5.6%	0	0	0
CCCC(=O)NCC(c1cccs1)S(=O)(=O)c1ccc(C)cc1 (centres undefined)	0	0	0	0	0	-	-	-	-
Cc1cc(C)c(NC(=O)CNC(=O)COC(=O)C2CCN(c3ccc(C(F)(F)F)cn3)CC2)c(C)c1	0	0	0	0	7	0	0	0	0
COC1Cc2ccccc2N(C(=O)N2CCN(CCO)CC2)c2ccccc21 (centres undefined)	0	0	0	0	16	0	0	0	0
CCN1CCN(c2nc(C)c3c(n2)CC(C)CC3=O)CC1 (centres undefined)	0	0	0	0	8.03	0	0	0	0
CN(C)c1nnc(-c2ccc(Cl)cc2)o1	0	0	0	0	0	-	-	-	-
Cc1ccc(-c2cc3onc(-c4ccccc4)c3c(=O)n2C)cc1	-	-	0	0	21	0	0	0	0
COC(=O)Cc1cc(=O)n(-c2nc3ccccc3[nH]2)[nH]1	0	0	0	0	15.1	0	0	0	0
O=C1c2cccc3c(N4CCCCC4)ccc(c23)C(=O)N1CCO	0	0	0	0	0	-	-	-	-
O=[N+]([O-])c1cccc(S(=O)(=O)N2CCCCC2c2cccnc2)c1 (centres undefined)	0	0	0	0	0	-	-	-	-
O=C(COC(=O)C(O)c1ccccc1)NC12CC3CC(CC(C3)C1)C2 (centres undefined)	0	0	0	0	0	-	-	-	-
SMILES	RGS4 inh	RGS4 pot	MrgX1 ag	MrgX1 antag	MrgX1 PAM	MrgX1 PAM conf	HEK293 Ca flux	HEK293 Ca counter	HEK293 Ca cntr2
CCOC(=O)c1c(-c2ccsc2)csc1N	0	0	0	0	8.6	0	0	0	0
COC(=O)Cc1[nH]n(-c2nc3ccccc3s2)c(=O)c1C(C)=Nc1ccc(Cl)cc1	0	0	0	0	12	0	0	0	0
O=C(N/N=C/c1ccc(Cl)cc1)C(=O)N1CCCCCC1	0	0	0	0	0	-	-	-	-
Cc1cccc2sc(NS(=O)(=O)c3ccccc3)nc12	0	0	0	0	8.32	0	0	0	0
CCN(CC)N=Nc1ccc(S(=O)(=O)N2CCSC2C(=O)O)cc1 (centres undefined)	0	0	0	0	0	-	-	-	-
CN(Cc1cccs1)C(=O)CCc1c[nH]c2ccccc12	0	0	0	0	0	-	-	-	-
Cc1ccccc1C1C(C#N)=C2N=C(N)c3ccccc3N2C2=C1C(=O)CCC2 (centres undefined)	0	0	0	0	0	-	-	-	-
CCCCCc1ccc(OCCC[n+]2ccccc2)c(CCCCC)c1	0	0	0	0	0	-	-	-	-
Cn1c(=O)n(C)c2cc(C(N)=O)ccc21	0	0	0	0	14.7	0	0	0	0
Cc1ccc(OC(C)C(=O)Nc2ccc(S(=O)(=O)Nc3nccs3)cc2)cc1 (centres undefined)	0	0	0	0	0	-	-	-	-
O=C(COc1ccc(Cl)cc1Cl)Nc1ccc(CN2CCOCC2)cc1	0	0	0	0	0	-	-	-	-
COc1cc(SC)ccc1C(=O)NCc1ccc(C)cc1	0	0	0	0	6.5	0	0	0	0
CC1(C)CC(=O)c2sc(NS(=O)(=O)c3ccc(Br)cc3)nc2C1	0	0	0	0	13.4	0	0	0	0
CC1CCN(CCCCOc2ccc(Cl)cc2)CC1	0	0	0	0	0	-	-	-	-
CC1(C)CC(=O)C2=C(C1)OC(N)=C(C#N)C2c1ccoc1 (centres undefined)	0	0	0	0	0	-	-	-	-
CC1(c2nnc(-c3ccc(F)cc3)o2)CC(c2ccncc2)=NO1 (centres undefined)	0	0	0	0	0	-	-	-	-
CC(=O)c1sc2nc(C)c3c(c2c1N)CCCC3	0	0	0	0	9.7	0	0	0	0
